The record followed here is ChEMBL document CHEMBL1124344, “5-Piperazinylalkyl-2(3H)-oxazolones with neuroleptic activity” (J Med Chem, 1989).

Some results are limits rather than exact numbers.

Data set [1] has as its system Rattus norvegicus. Description: Activity to evoke catalepsy in rats, by administering perorally at a dose of 150 mg/kg. The class given is functional. Particulars: route oral. The gist of the method: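 Rats fasted overnight and given oral doses in arabic gum suspension (10 mL/kg), 1 h before screening or 1 and 5 h before profile testing. Forelegs placed on a horizontal bar 7 cm high, three times at 5-min intervals. Immobility of at least 15 s counts as catalepsy. ED50 is the dose giving catalepsy in 50% of rats, by probit analysis. Parenthetical entries give the maximal dose and percent activity.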

The subject of data set [2] is Rattus norvegicus. The data set can be described thus: Antagonistic activity against apomorphine-induced stereotypy in rats, by administering perorally at a dose of 400 mg/kg. The class given is functional. As to conditions: route oral. In a few lines: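 Male rats fasted overnight and given oral doses in arabic gum suspension (10 mL/kg) 1 h, or 1 and 5 h, before challenge. Apomorphine 3 mg/kg iv, with stereotypy observed 20 min later. ED50 is the dose inhibiting stereotypy in 50% of rats, per Janssen's method. Parenthetical entries give the maximal dose and percent activity.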

In data set [3] the test system is Mus musculus. Description: Inhibition of amphetamine-induced hypermobility in mice following p.o. administration. The format is functional. As to conditions: po. In a few lines:
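Compounds were given orally to male mice (gum arabic suspension, 10 mL/kg, fasted) in groups of five. Amphetamine 4 mg/kg ip followed 30 min later. After another 10 min, motility was recorded for 15 min with a photocell actophotometer. ED50, by probit analysis, is the dose giving 50% reduction against controls.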

Data set [4] has as its system Mus musculus. The data set can be described thus: Inhibition of spontaneous motor activity in mice, by administering perorally. Particulars: po. The class given is functional. The gist of the method: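 Mice in groups of five were dosed orally with gum arabic suspensions at 10 mL/kg after an overnight fast, with a vehicle control group. Locomotion was counted for 10 min in a photocell activity cage, in at least two groups per dose. ED50, by probit analysis, is the dose giving 50% inhibition against controls.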

A short description of data set [5]: Lethal dose in mice (LD50) following i.p. dosing. The class given is toxicity, organism-based. As to conditions: mouse, in vivo, ip. In a few lines:
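Acute toxicity tested in mice by the intraperitoneal route. LD50 is the dose killing 50% of treated mice, computed by Finney probit analysis; values are approximate.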

Usually inhibition in vivo stands for the change of the read-out against control, counted positive when it falls. The low end stands for a weak effect, the high end for a strong effect. For orientation: ED50 means the midpoint of the dose-response relation. Higher therefore signals a need for a large dose. What is called LD50 is the dose at which mortality reaches 50%. `Oc1nc(-c2ccc(Cl)cc2)c(CCN2CCN(c3ccccc3)CC2)o1` yielded an inhibition in vivo at 150 mg/kg in the data set with Rattus norvegicus [1] of 0%. Further, the inhibition in vivo at 400 mg/kg in the data set with Rattus norvegicus [2] stood at 0%. For the same compound, the ED50 with Mus musculus [3] stood at 4.7 mg/kg; with Mus musculus [4] it was 3 mg/kg. Besides, in data set [5], the LD50 is > 1000 mg/kg.
